From ChEMBL document CHEMBL1123988, “Studies on antifungal agents. 23. Novel substituted 3,5-diphenyl-3-(1H-imidazol-1-ylmethyl)- 2-alkylisoxazolidine derivatives” (1988)
≈ marks a conversion by molar mass, not a printed value.

Legend:
Aspergillus fumigatus = assay: In vitro antifungal activity against Aspergillus fumigatus ATCC 28212; format: functional
Outline: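 Agar-well MIC with Antibiotic Medium 3 + 2% agar containing compound at 70 to 0.2 µg/mL, using four- or six-point dilutions. Mold was grown about 1 week on Potato Flake Agar at 26 °C, swabbed into sterile water, counted by hemacytometer and adjusted to 1 × 10^4 cells/mL. MIC was the lowest dilution without visible growth.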

Candida albicans [1] = assay: In vitro antifungal activity against Candida albicans ATCC 10259; format: functional
Outline: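 Yeast was cultured overnight on Potato Flake Agar at 26 °C, swabbed into sterile water, counted by hemacytometer and diluted to 1 × 10^4 cells/mL. Wells (24-well) contained Antibiotic Medium 3 + 2% agar with compound at 70 to 0.2 µg/mL, in four- or six-point series. Each well got 0.05 mL and was held at 26 °C until control growth was visible. MIC was the lowest concentration with no visible growth.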

Candida albicans [2] = assay: In vitro antifungal activity against Candida stellatoidea ATCC 36232; format: functional
Outline: (§1)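 Solid agar MIC in 24-well plates. Compound was diluted 10-fold into Antibiotic Medium 3 + 2% agar at 70 to 0.2 µg/mL, using four- or six-point schemes, with a ketoconazole control. The organism was grown on Potato Flake Agar at 26 °C, counted by hemacytometer and diluted to 1 × 10^4 cells/mL. Wells received 0.05 mL and were incubated at 26 °C until control growth appeared. MIC was the lowest dilution with no visible growth.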

Epidermophyton floccosum = assay: In vitro antifungal activity against Epidermophyton floccosum ATCC E-18397; format: functional; outline: as §1
Microsporum canis = assay: In vitro antifungal activity against Microsporum canis ATCC 44459; format: functional; outline: as §1
Microsporum audouinii = assay: In vitro antifungal activity against Microsporum audouinii ATCC 9079; format: functional; outline: as §1
Trichophyton benhamiae = assay: (§2) In vitro antifungal activity against Trichophyton mentagrophytes ATCC 9533; format: functional, Arthroderma benhamiae; outline: as §1
Trichophyton rubrum = assay: In vitro antifungal activity against Trichophyton rubrum ATCC 18762; format: functional
Outline: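 Dermatophyte was grown about 2 weeks on Potato Flake Agar at 26 °C, washed off the plate with sterile water and diluted to 1 × 10^4 cells/mL by hemacytometer count. Agar wells (Antibiotic Medium 3 + 2% agar, compound 70 to 0.2 µg/mL, four- or six-point) were inoculated with 0.05 mL and incubated at 26 °C until controls grew. MIC was the lowest dilution showing no visible growth.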

[3] = tested on: Trichophyton schoenleinii; assay: In vitro antifungal activity against Trichophyton schoenleinii ATCC 22775; format: functional; outline: as §1
Trichophyton tonsurans [4] = assay: (§3) In vitro antifungal activity against Trichophyton tonsurans ATCC 9085; format: functional; outline: as §1
Candida albicans [5] = assay: Antifungal activity in rat vaginal candidasis, 2 day postinfection with Candida. albicans SOB FM-391; format: functional
Outline: (§4)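 Ovariectomized female Sprague–Dawley rats (170–230 g), eight per group, kept in pseudoestrus with weekly sc estradiol valerate (0.5 mg). Intravaginal challenge on day 4 with 1 × 10^7 organisms in 0.1 mL RPMI+. Oral dosing at 20 mg/kg in 1% (carboxymethyl)cellulose, twice daily for 7 days from 24 h post-infection. Vaginal swabs in PBS were serially diluted and plated on SDA for 48 h at 24–26 °C. Read-out is log10 organisms/mL lavage fluid.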

Candida albicans [6] = assay: Antifungal activity in rat vaginal candidasis, 3 day postinfection with Candida. albicans SOB FM-391; format: functional; outline: as §4
Candida albicans [7] = assay: Antifungal activity in rat vaginal candidasis, 4 day postinfection with Candida. albicans SOB FM-391; format: functional; outline: as §4
Candida albicans [8] = assay: Antifungal activity in rat vaginal candidasis, 7 day postinfection with Candida. albicans SOB FM-391; format: functional; outline: as §4
Candida albicans [9] = assay: Antifungal activity in rat vaginal candidasis, 8 day postinfection with Candida. albicans SOB FM-391; format: functional; outline: as §4
Candida albicans [10] = assay: Antifungal activity in rat vaginal candidasis, 1 day postinfection with Candida. albicans SOB FM-391; format: functional; outline: as §4
[11] = as §2; format: functional, Arthroderma benhamiae; conditions: Trichophyton benhamiae; outline: as §1
Trichophyton tonsurans [12] = assay: as §3; format: functional; remark: listed apart in the source
Outline: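 Solid agar MIC in 24-well plates. Compound was diluted 10-fold into Antibiotic Medium 3 + 2% agar, using either a […] or a 70/20/7/2/0.7/0.2 µg/mL scheme. Cells counted by hemacytometer were diluted to 1 × 10^4 cells/mL, and 0.05 mL was inoculated. Plates were incubated at 26 °C until compound-free controls grew. MIC is the lowest dilution with no visible growth.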

Trichophyton tonsurans [13] = assay: In vitro antifungal activity against Trichophyton tonsurans ATCC 9085
[14] = tested on: Trichophyton schoenleinii; assay: In vitro antifungal activity against Trichophyton schoenleinii ATCC 22775

| SMILES | MIC (Aspergillus fumigatus) [µg/mL] | MIC (Candida albicans [1]) [µg/mL] | MIC (Candida albicans [2]) [µg/mL] | MIC (Epidermophyton floccosum) [µg/mL] | MIC (Microsporum canis) [µg/mL] | MIC (Microsporum audouinii) [µg/mL] | MIC (Trichophyton benhamiae) [µg/mL] | MIC (Trichophyton rubrum) [µg/mL] | MIC [3] [µg/mL] | MIC (Trichophyton tonsurans [4]) [µg/mL] | Log (Candida albicans [5]) | Log (Candida albicans [6]) | Log (Candida albicans [7]) | Log (Candida albicans [8]) | Log (Candida albicans [9]) | Log (Candida albicans [10]) | MIC [11] [µg/mL] | MIC (Trichophyton tonsurans [12]) [µg/mL] | MIC (Trichophyton tonsurans [13]) [µg/mL] | MIC [14] [µg/mL] |
| --- | --- | --- | --- | --- | --- | --- | --- | --- | --- | --- | --- | --- | --- | --- | --- | --- | --- | --- | --- | --- |
| CN1O[C@H](c2c(Cl)cccc2Cl)C[C@@]1(Cn1ccnc1)c1ccc(Cl)cc1 | 2 (≈ 4.73 µM) | 7 (≈ 16.6 µM) | 7 (≈ 16.6 µM) | 0.7 (≈ 1.66 µM) | 2 (≈ 4.73 µM) | 20 (≈ 47.3 µM) | 7 (≈ 16.6 µM) | 0.7 (≈ 1.66 µM) | 7 (≈ 16.6 µM) | 0.7 (≈ 1.66 µM) | – | – | – | – | – | – | – | – | – | – |
| CN1O[C@H](c2ccc(Cl)cc2)C[C@@]1(Cn1ccnc1)c1ccc(Cl)cc1 | 7 (≈ 18 µM) | 7 (≈ 18 µM) | 2 (≈ 5.15 µM) | < 0.2 | 2 (≈ 5.15 µM) | 2 (≈ 5.15 µM) | < 0.2 | 0.7 (≈ 1.8 µM) | 0.7 (≈ 1.8 µM) | < 0.2 | 4 | 3.6 | 3.4 | 3.3 | 1.8 | 4.7 | – | – | – | – |
| CN1O[C@H](c2ccccc2Cl)C[C@@]1(Cn1ccnc1)c1ccc(Cl)cc1 | 7 (≈ 18 µM) | 7 (≈ 18 µM) | 0.7 (≈ 1.8 µM) | < 0.2 | 2 (≈ 5.15 µM) | 2 (≈ 5.15 µM) | < 0.2 | 0.7 (≈ 1.8 µM) | 0.7 (≈ 1.8 µM) | < 0.2 | – | – | – | – | – | – | – | – | – | – |
| Cc1ccc([C@H]2C[C@@](Cn3ccnc3)(c3ccc(Cl)cc3)N(C)O2)cc1 | 70 (≈ 190 µM) | 20 (≈ 54.4 µM) | 0.7 (≈ 1.9 µM) | 2 (≈ 5.44 µM) | 7 (≈ 19 µM) | 20 (≈ 54.4 µM) | – | 2 (≈ 5.44 µM) | 2 (≈ 5.44 µM) | – | – | – | – | – | – | – | 2 (≈ 5.44 µM) | 2 (≈ 5.44 µM) | – | – |
| Cc1ccc([C@@H]2C[C@@](Cn3ccnc3)(c3ccc(Cl)cc3)N(C)O2)cc1 | 70 (≈ 190 µM) | 7 (≈ 19 µM) | 0.7 (≈ 1.9 µM) | 0.7 (≈ 1.9 µM) | 7 (≈ 19 µM) | 7 (≈ 19 µM) | 0.7 (≈ 1.9 µM) | 2 (≈ 5.44 µM) | 2 (≈ 5.44 µM) | 0.7 (≈ 1.9 µM) | – | – | – | – | – | – | – | – | – | – |
| Fc1ccc([C@]2(Cn3ccnc3)C[C@@H](c3ccccc3)ON2Cc2ccccc2)cc1 | > 70 | 20 (≈ 48.4 µM) | – | – | – | – | – | 0.7 (≈ 1.69 µM) | – | – | – | – | – | – | – | – | – | – | – | – |
| CN1O[C@H](c2ccccc2)C[C@@]1(Cn1ccnc1)c1ccc(F)cc1 | 20 (≈ 59.3 µM) | 70 (≈ 207 µM) | – | – | – | – | – | 2 (≈ 5.93 µM) | – | – | – | – | – | – | – | – | – | – | – | – |
| CN1O[C@H](c2ccccc2)C[C@@]1(Cn1ccnc1)c1ccc(Cl)cc1 | 70 (≈ 198 µM) | 20 (≈ 56.5 µM) | 7 (≈ 19.8 µM) | 0.7 (≈ 1.98 µM) | 2 (≈ 5.65 µM) | 7 (≈ 19.8 µM) | < 0.2 | 0.7 (≈ 1.98 µM) | – | – | – | – | – | – | – | – | – | – | 0.7 (≈ 1.98 µM) | 2 (≈ 5.65 µM) |
| CN1O[C@@H](c2c(Cl)cccc2Cl)C[C@@]1(Cn1ccnc1)c1ccc(Cl)cc1 | 7 (≈ 16.6 µM) | 7 (≈ 16.6 µM) | 7 (≈ 16.6 µM) | 0.7 (≈ 1.66 µM) | 2 (≈ 4.73 µM) | 20 (≈ 47.3 µM) | 7 (≈ 16.6 µM) | 0.7 (≈ 1.66 µM) | 7 (≈ 16.6 µM) | 0.7 (≈ 1.66 µM) | – | – | – | – | – | – | – | – | – | – |
| CN1O[C@H](c2ccccc2)C[C@@]1(Cn1ccnc1)c1ccccc1 | 70 (≈ 219 µM) | 70 (≈ 219 µM) | 7 (≈ 21.9 µM) | 7 (≈ 21.9 µM) | 7 (≈ 21.9 µM) | 20 (≈ 62.6 µM) | 0.7 (≈ 2.19 µM) | 2 (≈ 6.26 µM) | 7 (≈ 21.9 µM) | 0.7 (≈ 2.19 µM) | – | – | – | – | – | – | – | – | – | – |
| COc1ccc([C@@H]2C[C@@](Cn3ccnc3)(c3ccc(OC)cc3)N(C)O2)cc1 | > 70 | 70 (≈ 184 µM) | 20 (≈ 52.7 µM) | 7 (≈ 18.4 µM) | 20 (≈ 52.7 µM) | 70 (≈ 184 µM) | 20 (≈ 52.7 µM) | 20 (≈ 52.7 µM) | 70 (≈ 184 µM) | 20 (≈ 52.7 µM) | – | – | – | – | – | – | – | – | – | – |
| CC(=O)N1CCN(c2ccc(OCC3COC(Cn4ccnc4)(c4ccc(Cl)cc4Cl)O3)cc2)CC1 (stereo not drawn) [KETOCONAZOLE] | 7 (≈ 13.2 µM) | 20 (≈ 37.6 µM) | 20 (≈ 37.6 µM) | < 0.2 | 2 (≈ 3.76 µM) | 7 (≈ 13.2 µM) | 2 (≈ 3.76 µM) | 0.7 (≈ 1.32 µM) | 0.7 (≈ 1.32 µM) | – | 1.5 | 0.3 | 0 | 0 | 0 | 5 | – | < 0.2 | – | – |
